Compound activity as filed in PubChem.
Shown are actives, neighbours in structure and some others; about 1.8% of the full set was active somewhere.
PHOSPHO1 inh – inhibitors of human PHOSPHO1 phosphatase | Q8TCT1 | recombinant PHOSPHO1, absorbance phosphatase assay | inhibition, % at 13.3 µM | 1.1% of 290,000 active; in the data active = inhibition above about 60%
Target sequence (Q8TCT1 whole entry, looked up): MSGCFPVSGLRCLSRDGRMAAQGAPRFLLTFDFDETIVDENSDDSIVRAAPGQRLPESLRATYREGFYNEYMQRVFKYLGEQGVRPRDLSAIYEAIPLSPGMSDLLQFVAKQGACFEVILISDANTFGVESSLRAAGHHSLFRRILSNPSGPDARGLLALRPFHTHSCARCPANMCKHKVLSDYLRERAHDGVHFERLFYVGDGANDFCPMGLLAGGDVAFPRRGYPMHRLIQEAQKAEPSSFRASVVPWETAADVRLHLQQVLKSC
A3A deaminase – human APOBEC3A DNA deaminase inhibition | inhibition, % at 20 µM | 0.41% of 330,000 active | recombinant A3A, FAM/TAMRA ssDNA deamination fluorescence | AID 493011 | P31941;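 active = at least 40% inhibition at 20 µM here, with at most 30% in a related deaminase screen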;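 also: plate controls were A3A with DMSO for no effect and wells lacking A3A enzyme for full effect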
Target sequence (P31941 whole entry, looked up): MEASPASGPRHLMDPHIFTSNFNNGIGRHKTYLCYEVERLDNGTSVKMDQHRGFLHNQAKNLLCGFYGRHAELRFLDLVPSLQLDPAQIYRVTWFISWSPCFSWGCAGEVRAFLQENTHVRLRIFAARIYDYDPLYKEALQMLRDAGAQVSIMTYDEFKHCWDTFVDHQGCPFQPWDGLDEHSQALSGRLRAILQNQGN
A3G deaminase – APOBEC3G (human) deaminase inhibition; recombinant A3G, ssDNA deamination FAM/TAMRA fluorescence; 0.28% of 330,000 active; AID 493012; inhibition, % at 20 µM; Q9HC16;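 active = inhibition of at least 40% at 20 µM, with no more than 30% in the related APOBEC3A deaminase screen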;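 also: plate controls were DMSO wells with A3G for no effect and wells lacking A3G enzyme for full effect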
TbMetRS inhib – Trypanosoma brucei MetRS inhibition | purified T. brucei MetRS, ATP depletion, Kinase-Glo luminescence | inhibition, % at 11.9 µM | 0.4% of 360,000 active;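 active = inhibition above a per-plate cutoff of the control wells' mean inhibition plus 3 SD, cut at about 5.5% in these data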;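 also: 0% = DMSO wells median and 100% = median of wells with control inhibitor compound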
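Assay system: T. brucei methionyl-tRNA synthetase, purified | Medium: HEPES buffer with MgCl2, KCl, DTT, spermine, BSA, pyrophosphatase | Compound: 11.9 µM single point | Incubation: 15 min enzyme-compound preincubation, 2 h reaction, 10 min detection, 25 °C | Measured by: Kinase-Glo luciferase luminescence reporting remaining unconsumed ATP | Measure: % inhibition normalized to control-well medians | Replication: Singlicate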
pCIP destab – compounds decreasing mouse p/CIP protein stability; F442A p/CIP-EGFP cells, EGFP fluorescence, 16 h; Q05BA5; decrease of EGFP signal, % at 10 µM; 0.01% of 290,000 active;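 active = EGFP signal decrease of at least 30% at 10 µM or well 3 SD below plate mean, unless failing retest; inactive = the rest, including hits failing retest or dose response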
Starred values were filed as active, the others as inactive.

C=C1CC[C@@H]2[C@](C)(CO)[C@H](O)CC[C@@]2(C)[C@@H]1C/C=C1/C(=O)OCC1O (stereo not given in full) was read as TbMetRS inhib 0.
Screening Cc1ccc(Cl)cc1NC(=O)Cn1c(C)csc1=O returned A3A deaminase 6, A3G deaminase 0 and TbMetRS inhib 0.
`O=C1c2ccccc2C(=O)C12OC2c1cccc2ccccc12` (stereo not given) gave PHOSPHO1 inh 66*, A3A deaminase 0, A3G deaminase 5, TbMetRS inhib 0 and pCIP destab 0.
CCOc1ccc(C(=O)Nc2cccc(-c3nc4ccccc4[nH]3)c2C)cc1[N+](=O)[O-] was read as PHOSPHO1 inh -7, A3A deaminase 2, A3G deaminase -8, TbMetRS inhib -1 and pCIP destab -3.
Screening COc1c(O)cc2c(c1O)[C@@H]1O[C@H](CO)[C@@H](O)[C@H](O)C1OC2=O (stereo not given in full) returned A3A deaminase -2, A3G deaminase 10 and TbMetRS inhib -1.
Screening CCCC(=O)Nc1cccc(C(=O)Nc2ccccc2OCC)c1 returned PHOSPHO1 inh -5, A3A deaminase -3, A3G deaminase -2 and pCIP destab -25.
Screening CN1C(C(=O)c2ccccc2)=C(N)c2ccccc2S1(=O)=O returned PHOSPHO1 inh 64*, A3A deaminase -5, A3G deaminase -19, TbMetRS inhib 0 and pCIP destab 1.
For CN(CCCN1CCCCC1)C(=O)c1cc(COc2ccc(F)cc2F)on1 the results were PHOSPHO1 inh 38, A3A deaminase -4, A3G deaminase -5, TbMetRS inhib 0 and pCIP destab -12.
For COCCOc1ccc(C(F)(F)F)cc1NC(=O)COC(=O)C12CC3CC(CC(O)(C3)C1)C2 the results were PHOSPHO1 inh 29, A3A deaminase -3, A3G deaminase -5, TbMetRS inhib 0 and pCIP destab 3.
Screening O=C(NC(=O)c1ccccc1)Nc1ccccn1 returned PHOSPHO1 inh 68*, A3A deaminase -9, A3G deaminase -2, TbMetRS inhib -1 and pCIP destab -14.
For Cc1cc(Cl)c(OCCCN(C)C)c(Br)c1 the results were PHOSPHO1 inh 63*, A3A deaminase -1, A3G deaminase 3, TbMetRS inhib 0 and pCIP destab 4.
`O=C(NC1CC1)c1ccc(F)cc1Cl` gave PHOSPHO1 inh -7, A3A deaminase -2, A3G deaminase -3, TbMetRS inhib 0 and pCIP destab 6.
For CCN(c1ccc(NC(=O)COC(=O)c2ccc(S(=O)(=O)N3CCCC3)cc2)cc1)C(C)C the results were PHOSPHO1 inh 104*, A3A deaminase 3, A3G deaminase -2, TbMetRS inhib 0 and pCIP destab -1.
COc1ccc(CCN(C)C(=O)COC(=O)/C=C/c2ccc(C)o2)cc1OC was read as A3A deaminase -4, A3G deaminase -8 and TbMetRS inhib 0.
COc1cc2c(cc1OC)C(c1cc3cccc(C)c3[nH]c1=O)N(C(=O)c1ccco1)CC2 (stereo not given) was read as PHOSPHO1 inh 27, A3A deaminase -3, A3G deaminase -6, TbMetRS inhib 0 and pCIP destab 2.
CCCCNC(=S)NNC(=O)c1csc2ccccc12 was read as PHOSPHO1 inh 62*, A3A deaminase 9, A3G deaminase 3, TbMetRS inhib 0 and pCIP destab 0.
`COC(=O)c1[nH]c2ccc(C)cc2c1NC(=O)CN1CCN(Cc2ccccc2)CC1` gave PHOSPHO1 inh 85*, A3A deaminase 30, A3G deaminase 13, TbMetRS inhib 0 and pCIP destab -10.
Screening CCOc1ccc(-c2nnc(SCc3nnc(-c4ccccc4)o3)n2-c2ccccc2F)cc1 returned PHOSPHO1 inh 73*, A3A deaminase 4, A3G deaminase 1, TbMetRS inhib -1 and pCIP destab -8.
CCNc1ccc(P(=O)(c2ccccc2)c2ccccc2)cc1 was read as PHOSPHO1 inh 28, A3A deaminase -3, A3G deaminase -2, TbMetRS inhib 0 and pCIP destab 14.
COc1cnn(-c2ccc(C)cc2)c(=O)c1SCc1ccccc1 was read as PHOSPHO1 inh 81*, A3A deaminase -3, A3G deaminase -4, TbMetRS inhib 1 and pCIP destab -13.
CCCn1c(=O)c2ccccc2n2c(SCC(=O)c3cc(C)n(CC4CCCO4)c3C)nnc12 (stereo not given) was read as PHOSPHO1 inh 66* and pCIP destab -2.
Screening CC(=O)Oc1ccccc1-n1c(C)nc(=O)c(-c2ccccc2)c1C returned PHOSPHO1 inh 20, A3A deaminase -3, A3G deaminase -4, TbMetRS inhib -1 and pCIP destab 0.
For C(=N\Nc1nn[nH]n1)/c1ccccc1 the results were PHOSPHO1 inh 71*, A3A deaminase -3, A3G deaminase -3, TbMetRS inhib -1 and pCIP destab 4.
`Cc1cc(C)cc(N(CCC#N)C(=O)COC(=O)C2CCN(c3ccc(C(F)(F)F)cn3)CC2)c1` gave A3A deaminase -1, A3G deaminase -8 and TbMetRS inhib 0.
Screening CCOc1ccc(CCNC(=O)CCc2nc3ccccc3[nH]2)cc1OCC returned PHOSPHO1 inh -10, A3A deaminase 1, A3G deaminase -6, TbMetRS inhib 3 and pCIP destab 3.
For FC(F)(F)c1cccc(Cc2noc(CN3CCCC(OCc4ccccn4)C3)n2)c1 (stereo not given) the results were PHOSPHO1 inh 64*, A3A deaminase -3, A3G deaminase -2, TbMetRS inhib 0 and pCIP destab -14.
`CC[n+]1c(/C=C/c2ccc(N(C)C)cc2)ccc2ccccc21` gave PHOSPHO1 inh -12, TbMetRS inhib -3 and pCIP destab -5.
For Cc1ccsc1C(=O)OCc1nc2ccsc2c(=O)[nH]1 the results were A3A deaminase 1, A3G deaminase -4 and TbMetRS inhib 0.
`Cc1cc(C)nc(SCc2csc(-c3ccccc3)n2)n1` gave PHOSPHO1 inh 12, A3A deaminase 1, A3G deaminase 3, TbMetRS inhib 0 and pCIP destab -11.
CCOc1cccc2sc(NN)nc12 was read as PHOSPHO1 inh 61*, TbMetRS inhib -1 and pCIP destab -1.
Screening CCOc1ccc(C(=O)Nc2cc(-c3nc4ccccc4[nH]3)ccc2C)cc1[N+](=O)[O-] returned PHOSPHO1 inh 18, A3A deaminase 0, A3G deaminase -9, TbMetRS inhib 13* and pCIP destab -1.
COc1ccccc1-n1c(CNC(=O)c2ccc(S(=O)(=O)N3CCOCC3)cc2)n[nH]c1=S was read as PHOSPHO1 inh 51, A3A deaminase -5, A3G deaminase 42*, TbMetRS inhib -1 and pCIP destab -2.
Cc1ccc(C(=O)NCC(=O)OC(C)C(=O)NC2CCCCC2C)cc1C (stereo not given) was read as A3A deaminase -1, A3G deaminase -8 and TbMetRS inhib 0.
